Activity calls are given as the source filed them. The calls are words filed in the database; no cut-off is given here.
Legend:
[1] = tested on: Heart; test: Cardiotoxicity in Wistar rat assessed as effect on contractility administered for 20 mins; assay type: toxicity, tissue-based
Outline: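 Male Wistar rats (200−250 g) anesthetized with Narcoren 100 mg/kg ip. Excised heart Langendorff-perfused at constant flow 10 mL/min with Krebs−Henseleit buffer gassed with 95% O2/5% CO2. Values expressed as relative change from baseline before compound application.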

[2] = tested on: Rattus norvegicus; test: Antihypertensive activity in L-NAME-treated renin transgenic rat co-expressing RenTG(mRRen2)27 assessed as reduction in osteopontin expression at 3 to 10 mg/kg administered qd via oral gavage up to 21 days; assay type: functional, organism-based
Outline: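 Male RenTG(mRRen2)27 rats, 8 weeks old, given L-NAME in drinking water (50 mg/L) throughout. Randomised to placebo (2 mL/kg qd, n = 20) or 3 and 10 mg/kg/day po by gavage qd (n = 15 per group). Tail-cuff blood pressure on day 0, 7, 14 and 21. Plasma taken at day 22 end. Unpaired t test, mean ± SEM.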

[3] = target: T1, Cytochrome P450 3A4 (Homo sapiens, UniProt P08684); test: Inhibition of human liver microsomes CYP3A4 using testosterone as substrate preincubated with compound followed by substrate addition; assay type: ADME
[4] = target: T2, Cytochrome P450 1A2 (Homo sapiens, UniProt P05177); test: Inhibition of human liver microsomes CYP1A2 using phenacetin as substrate; assay type: ADME
T2 sequence (P05177 whole entry): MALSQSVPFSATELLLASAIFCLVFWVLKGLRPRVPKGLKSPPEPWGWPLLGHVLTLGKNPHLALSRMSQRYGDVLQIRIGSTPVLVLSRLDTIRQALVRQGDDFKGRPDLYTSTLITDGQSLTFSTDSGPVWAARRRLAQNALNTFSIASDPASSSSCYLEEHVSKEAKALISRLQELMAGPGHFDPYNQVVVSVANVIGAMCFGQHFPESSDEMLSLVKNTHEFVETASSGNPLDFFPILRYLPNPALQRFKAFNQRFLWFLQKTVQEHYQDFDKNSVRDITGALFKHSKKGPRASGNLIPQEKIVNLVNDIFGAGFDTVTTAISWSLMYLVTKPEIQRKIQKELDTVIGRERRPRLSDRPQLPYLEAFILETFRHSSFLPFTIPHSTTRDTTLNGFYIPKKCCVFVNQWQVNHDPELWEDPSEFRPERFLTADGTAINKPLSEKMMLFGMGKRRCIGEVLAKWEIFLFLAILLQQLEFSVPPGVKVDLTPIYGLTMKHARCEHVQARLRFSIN

[5] = target: T3, Cytochrome P450 2A6 (Homo sapiens, UniProt P11509); test: Inhibition of human liver microsomes CYP2A6 using coumarin as substrate; assay type: ADME
T3 sequence (P11509 whole entry): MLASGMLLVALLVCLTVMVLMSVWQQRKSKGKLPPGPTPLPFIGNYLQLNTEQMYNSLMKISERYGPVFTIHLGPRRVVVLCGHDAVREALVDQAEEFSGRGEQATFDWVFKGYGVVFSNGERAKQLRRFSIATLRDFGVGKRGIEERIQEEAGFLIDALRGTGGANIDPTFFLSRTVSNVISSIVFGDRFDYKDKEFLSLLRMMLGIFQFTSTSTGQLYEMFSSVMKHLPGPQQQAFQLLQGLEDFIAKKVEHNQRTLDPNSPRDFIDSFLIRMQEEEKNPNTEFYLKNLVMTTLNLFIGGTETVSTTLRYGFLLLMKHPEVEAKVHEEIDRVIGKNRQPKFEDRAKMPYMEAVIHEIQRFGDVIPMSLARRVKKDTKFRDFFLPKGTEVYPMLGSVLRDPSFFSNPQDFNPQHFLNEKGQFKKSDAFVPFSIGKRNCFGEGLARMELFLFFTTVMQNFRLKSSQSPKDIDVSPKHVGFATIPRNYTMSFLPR

[6] = Stimulation of rat sGC expressed in CHO cells using GTP as substrate assessed as increase in cGMP formation treated for 6 mins by luminescence assay; assay type: cell-based
Outline: (§1)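 CHO reporter cells overexpressing sGC, cultured 1 or 2 d, then loaded 3 h with coelenterazine in calcium-free Tyrode. Compound serial dilutions applied 6 min. Calcium added (final 3 mM) and luminescence read for 40 s by CCD camera. SNAP co-applied at 30 or 100 nM where stated. ODQ condition: 10 μM ODQ pretreatment for 3 h.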

[7] = target: Cytochrome P450 2D6 (Homo sapiens, UniProt P10635); test: Inhibition of human liver microsomes CYP2D6 using dextromethorphan as substrate; assay type: ADME
[8] = tested on: Aorta; test: Inhibition of phenylephrine-induced contractions in Chinchilla rabbit aortic rings administered at the beginning of the last resting period of 28 mins; assay type: functional; settings: Oryctolagus cuniculus
[9] = Stimulation of rat sGC expressed in CHO cells using GTP as substrate assessed as increase in cGMP formation treated for 6 mins in presence of sGC inhibitor ODQ by luminescence assay; assay type: cell-based; outline: as §1
[10] = Terminal half life in iv dosed Beagle dog blood after 24 hrs by LC-MS analysis; assay type: ADME, organism-based, Canis lupus familiaris; settings: whole blood, read-out: beta t1/2 (converted)
Outline: (§2)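 Male Wistar rats and female beagle dogs. iv in plasma/DMSO (rat) or H2O/PEG 400/EtOH (dog). Oral gavage in H2O/PEG 400/EtOH for both. Rats jugular-catheterised ≥1 d before dosing. Usually >10 blood samples, at least two after 24 h. Plasma quantified by LC-MS with internal standard. CL, t1/2, Vss and F calculated from plasma curves. Blood clearance via blood/plasma ratio (20 min blood incubation).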

[11] = tested on: Rattus norvegicus; test: Effect on mortality in L-NAME-treated renin transgenic rat co-expressing RenTG(mRRen2)27 assessed as survival rate at 10 mg/kg administered qd via oral gavage up to 21 days (reference value: 25%); assay type: functional; settings: 504 h
[12] = Oral bioavailability in Beagle dog administered via oral gavage after 24 hrs by LC-MS analysis; assay type: ADME, organism-based, Canis lupus familiaris; settings: in vivo; outline: as §2
[13] = target: T1, Cytochrome P450 3A4; test: Inhibition of human liver microsomes CYP3A4 using midazolam as substrate; assay type: ADME
[14] = Volume of distribution at steady state in iv dosed Wistar rat after 24 hrs by LC-MS analysis; assay type: ADME, organism-based; settings: in vivo, read-out: Vdss; outline: as §2

T1 sequence (P08684 whole entry): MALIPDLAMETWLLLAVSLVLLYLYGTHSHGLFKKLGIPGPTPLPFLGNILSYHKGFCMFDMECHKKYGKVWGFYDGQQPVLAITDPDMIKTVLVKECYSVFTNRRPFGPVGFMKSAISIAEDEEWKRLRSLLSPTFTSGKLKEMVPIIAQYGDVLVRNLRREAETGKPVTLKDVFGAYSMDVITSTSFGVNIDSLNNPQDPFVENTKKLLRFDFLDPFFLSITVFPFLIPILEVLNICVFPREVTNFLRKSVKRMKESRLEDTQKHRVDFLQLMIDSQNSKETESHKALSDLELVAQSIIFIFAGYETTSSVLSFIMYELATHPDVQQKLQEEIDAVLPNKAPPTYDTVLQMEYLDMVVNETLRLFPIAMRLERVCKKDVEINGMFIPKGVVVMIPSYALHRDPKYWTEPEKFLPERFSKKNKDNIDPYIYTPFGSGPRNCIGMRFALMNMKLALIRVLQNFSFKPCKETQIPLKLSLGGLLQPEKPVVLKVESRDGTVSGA
Chain of Cytochrome P450 2D6 (P10635 whole entry): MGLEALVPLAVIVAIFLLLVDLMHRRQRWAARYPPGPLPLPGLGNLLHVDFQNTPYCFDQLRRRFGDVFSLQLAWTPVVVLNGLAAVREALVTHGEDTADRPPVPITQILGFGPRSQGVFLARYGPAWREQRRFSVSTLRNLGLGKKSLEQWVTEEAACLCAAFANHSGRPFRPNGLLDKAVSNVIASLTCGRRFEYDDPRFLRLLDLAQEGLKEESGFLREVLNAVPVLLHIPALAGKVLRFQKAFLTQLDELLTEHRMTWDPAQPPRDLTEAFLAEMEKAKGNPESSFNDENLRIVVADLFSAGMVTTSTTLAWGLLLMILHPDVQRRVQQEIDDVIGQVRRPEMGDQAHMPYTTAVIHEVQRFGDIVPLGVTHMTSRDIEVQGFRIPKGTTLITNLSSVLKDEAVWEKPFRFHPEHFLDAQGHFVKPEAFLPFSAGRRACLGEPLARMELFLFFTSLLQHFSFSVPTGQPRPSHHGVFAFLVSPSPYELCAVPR

**Q.** Which Activity [1] does the source give for `COC(=O)Nc1c(N)nc(-c2nn(Cc3ccccc3F)c3ncc(F)cc23)nc1N` [VERICIGUAT] here?
**A.** Non-Toxic

**Q.** What about the Activity [2] of the same molecule?
**A.** Active

**Q.** What about the IC50 [3] of the same molecule?
**A.** > 50 µM

**Q.** And the IC50 [4]?
**A.** > 50 µM

**Q.** And the IC50 [5]?
**A.** > 50 µM

**Q.** And the EC50 [6]?
**A.** 1.01 µM

**Q.** And the IC50 [7]?
**A.** > 50 µM

**Q.** And the IC50 [8]?
**A.** 0.692 µM

**Q.** What about the EC50 [9] of the same molecule?
**A.** 0.256 µM

**Q.** What about the half-life [10] of the same molecule?
**A.** 6.2 h

**Q.** And the survival at 10 mg/kg [11]?
**A.** 90%

**Q.** And the bioavailability [12]?
**A.** 75%

**Q.** And the IC50 [13]?
**A.** > 50 µM

**Q.** What about the Vd [14] of the same molecule?
**A.** 1 L/kg

— ChEMBL document CHEMBL4014344, “Discovery of the Soluble Guanylate Cyclase Stimulator Vericiguat (BAY 1021189) for the Treatment of Chronic Heart Failure” (J Med Chem, 2017)
